# Reference: ChEMBL document CHEMBL3046951, “Volatile constituents from the leaves of Callicarpa japonica Thunb. and their antibacterial activities” (2004)
# Experiments:
# Format in all cases: functional
# Escherichia coli [1] = assay: Antimicrobial activity against Escherichia coli O157:H7 ATCC 43894 assessed as growth inhibition rate at 21.52 mg/l after 72 hr by spectrophotometry; conditions: O157:H7 ATCC 43894, 72 h, read-out: GI
# Salmonella typhimurium = assay: Antimicrobial activity against Salmonella enterica subsp. enterica serovar Typhimurium ATCC 14028 assessed as growth inhibition rate at 43 mg/l after 72 hr by spectrophotometry; conditions: ATCC 14028, 72 h, read-out: GI
# Summary of the method: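 Salmonella Typhimurium ATCC 14028 grown in nutrient broth at 30 °C, precultured 24 h, then subcultured 1:100 for 18 h before testing. Single volatile compounds (>95% pure) were added. OD was read every 24 h over 72 h in a Bioscreen C, with 10% Tween 80 as the comparison control.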
# Staphylococcus aureus [2] = assay: Antimicrobial activity against Staphylococcus aureus ATCC 25923 assessed as growth inhibition rate at 107.52 mg/l after 72 hr by spectrophotometry; conditions: ATCC 25923, 72 h, read-out: GI
# Staphylococcus aureus [3] = assay: Antimicrobial activity against Staphylococcus aureus ATCC 25923 assessed as growth inhibition rate at 6.12 mg/l after 72 hr by spectrophotometry; conditions: ATCC 25923, 72 h, read-out: GI
# Listeria monocytogenes [4] = assay: Antimicrobial activity against Listeria monocytogenes ATCC 19111 assessed as growth inhibition rate at 21.52 mg/l after 72 hr by spectrophotometry; conditions: ATCC 19111, 72 h, read-out: GI
# Summary of the method: (§1)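 L. monocytogenes was grown at 30 °C in tryptic soy broth, subcultured for 18 h, and exposed to pure volatile compounds (>95% purity). Growth was followed by Bioscreen C optical density every 24 h for 72 h against a 10% Tween 80 control.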
# Bacillus cereus = assay: Antimicrobial activity against Bacillus cereus ATCC 11778 assessed as growth inhibition rate at 6.12 mg/l after 72 hr by spectrophotometry; conditions: ATCC 11778, 72 h, read-out: GI
# Summary of the method: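 Pure volatile compounds (purity >95%; one at 90%) were tested against B. cereus ATCC 11778. The strain was grown at 30 °C in nutrient broth for 24 h, then subcultured for 18 h. Optical density was read in a Bioscreen C every 24 h for 72 h, with 10% Tween 80 as the control.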
# Staphylococcus aureus [5] = assay: Antimicrobial activity against Staphylococcus aureus ATCC 25923 assessed as growth inhibition rate at 43 mg/l after 72 hr by spectrophotometry; conditions: ATCC 25923, 72 h, read-out: GI
# Vibrio parahaemolyticus [6] = assay: Antimicrobial activity against Vibrio parahaemolyticus ATCC 33844 assessed as growth inhibition rate at 107.52 mg/l after 72 hr by spectrophotometry; conditions: ATCC 33844, 72 h, read-out: GI
# Vibrio parahaemolyticus [7] = assay: Antimicrobial activity against Vibrio parahaemolyticus ATCC 33844 assessed as growth inhibition rate at 43 mg/l after 72 hr by spectrophotometry; conditions: ATCC 33844, 72 h, read-out: GI
# Escherichia coli [8] = assay: Antimicrobial activity against Escherichia coli O157:H7 ATCC 43894 assessed as growth inhibition rate at 215.04 mg/l after 72 hr by spectrophotometry; conditions: O157:H7 ATCC 43894, 72 h, read-out: GI
# Listeria monocytogenes [9] = assay: Antimicrobial activity against Listeria monocytogenes ATCC 19111 assessed as growth inhibition rate at 61.12 mg/l after 72 hr by spectrophotometry; conditions: ATCC 19111, 72 h, read-out: GI; summary of the method: as §1
compound,measurement,setting,value
CCC/C=C/C=O,inhibition of growth at 21.52 µg/mL,Escherichia coli [1],8.2%
same,inhibition of growth at 43 µg/mL,Salmonella typhimurium,83.4%
same,inhibition of growth at 107.52 µg/mL,Staphylococcus aureus [2],96.7%
same,inhibition of growth at 6.12 µg/mL,Staphylococcus aureus [3],29.2%
same,inhibition of growth at 21.52 µg/mL,Listeria monocytogenes [4],32%
same,inhibition of growth at 6.12 µg/mL,Bacillus cereus,90.5%
same,inhibition of growth at 43 µg/mL,Staphylococcus aureus [5],44.3%
same,inhibition of growth at 107.52 µg/mL,Vibrio parahaemolyticus [6],99.8%
same,inhibition of growth at 43 µg/mL,Vibrio parahaemolyticus [7],100%
same,inhibition of growth at 215.04 µg/mL,Escherichia coli [8],97.3%
same,inhibition of growth at 61.12 µg/mL,Listeria monocytogenes [9],81.2%
